This is an account of results in ChEMBL document CHEMBL1135421, “2-(Anilinomethyl)imidazolines as alpha1 adrenergic receptor agonists: the discovery of alpha1a subtype selective 2'-alkylsulfonyl-substituted analogues” (J Med Chem, 2002).

The target of assay [1] is T1, Alpha-1D adrenergic receptor (Homo sapiens, UniProt P25100).
T1 sequence (P25100 whole entry): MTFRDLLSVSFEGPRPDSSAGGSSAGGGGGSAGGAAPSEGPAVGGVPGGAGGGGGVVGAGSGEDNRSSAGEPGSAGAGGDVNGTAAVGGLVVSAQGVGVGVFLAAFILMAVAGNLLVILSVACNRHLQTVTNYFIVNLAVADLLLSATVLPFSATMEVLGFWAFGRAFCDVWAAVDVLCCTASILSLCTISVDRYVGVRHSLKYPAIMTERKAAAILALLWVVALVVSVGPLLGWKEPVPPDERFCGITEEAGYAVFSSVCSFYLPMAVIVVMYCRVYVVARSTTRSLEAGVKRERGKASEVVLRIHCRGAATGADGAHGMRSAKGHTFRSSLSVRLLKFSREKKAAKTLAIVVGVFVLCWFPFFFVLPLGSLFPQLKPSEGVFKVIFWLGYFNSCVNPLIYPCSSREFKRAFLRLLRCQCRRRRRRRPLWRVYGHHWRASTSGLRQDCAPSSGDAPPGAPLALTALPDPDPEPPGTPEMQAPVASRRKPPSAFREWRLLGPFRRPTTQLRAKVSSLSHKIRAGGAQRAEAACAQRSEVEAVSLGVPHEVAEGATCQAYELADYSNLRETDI
As to the kind of experiment: Affinity to human Alpha-1D adrenergic receptor determined by radioligand binding techniques from rat-1 fibroblasts membranes.

The target of assay [2] is T1, Alpha-1D adrenergic receptor. The experiment in a line: Agonist potency at Alpha-1D adrenergic receptor assayed in rat-1 fibroblasts expressing human Alpha-1D adrenergic receptor. Type of assay: functional. An outline of the steps:
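Rat-1 fibroblasts expressing human α1a/α1b/α1d, grown in DMEM with 10% heat-inactivated FBS and 0.6 mg/mL G418, plated 6000 cells/well and cultured 48 h at 37 °C. Loaded 2 h at 37 °C with Calcium Green (4 μM), 0.2% pluronic acid and 2.5 mM probenecid in HEPES buffer pH 7.4. FLIPR read at room temperature: 10 s baseline, then 50 s after compound. 11-point curves as % of 40 μM phenylephrine response, top concentration typically 5 μM.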

Assay [3] has as its target T2, Alpha-1A adrenergic receptor (Homo sapiens, UniProt P35348).
T2 sequence (P35348 whole entry): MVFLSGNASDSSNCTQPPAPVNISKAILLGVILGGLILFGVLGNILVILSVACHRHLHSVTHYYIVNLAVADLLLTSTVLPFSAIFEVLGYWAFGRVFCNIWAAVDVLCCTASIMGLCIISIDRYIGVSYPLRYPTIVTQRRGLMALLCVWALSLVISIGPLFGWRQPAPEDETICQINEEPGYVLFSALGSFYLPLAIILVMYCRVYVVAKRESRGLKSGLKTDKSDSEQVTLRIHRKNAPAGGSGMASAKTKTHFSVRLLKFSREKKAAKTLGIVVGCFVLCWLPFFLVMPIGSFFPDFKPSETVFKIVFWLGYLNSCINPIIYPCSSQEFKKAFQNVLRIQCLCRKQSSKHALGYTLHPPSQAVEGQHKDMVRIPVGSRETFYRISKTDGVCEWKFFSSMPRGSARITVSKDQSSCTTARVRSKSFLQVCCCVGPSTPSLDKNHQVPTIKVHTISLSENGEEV
As to the kind of experiment: Affinity to Alpha-1 adrenergic receptor determined by radioligand binding techniques from rat-1 fibroblasts membranes.

Assay [4] concerns the target T3, Alpha-2B adrenergic receptor (Homo sapiens, UniProt P18089).
T3 sequence (P18089 whole entry): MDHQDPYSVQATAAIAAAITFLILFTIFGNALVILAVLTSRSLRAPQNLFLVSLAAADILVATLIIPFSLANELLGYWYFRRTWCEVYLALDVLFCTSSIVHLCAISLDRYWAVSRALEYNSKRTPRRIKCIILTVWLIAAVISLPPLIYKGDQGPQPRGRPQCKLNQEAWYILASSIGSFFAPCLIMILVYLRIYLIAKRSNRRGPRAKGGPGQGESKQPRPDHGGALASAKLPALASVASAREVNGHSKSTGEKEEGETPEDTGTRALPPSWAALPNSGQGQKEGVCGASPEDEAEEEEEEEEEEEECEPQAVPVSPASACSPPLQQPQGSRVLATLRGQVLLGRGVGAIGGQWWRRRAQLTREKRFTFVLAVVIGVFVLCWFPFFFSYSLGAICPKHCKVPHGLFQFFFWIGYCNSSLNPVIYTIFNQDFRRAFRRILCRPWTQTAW
As to the kind of experiment: Affinity to human Alpha-2B adrenergic receptor determined by radioligand binding techniques from chinese hamster ovary (CHO) cells. Type of assay: cell-based.

Assay [5] has as its target T4, Alpha-1B adrenergic receptor (Homo sapiens, UniProt P35368).
T4 sequence (P35368 whole entry): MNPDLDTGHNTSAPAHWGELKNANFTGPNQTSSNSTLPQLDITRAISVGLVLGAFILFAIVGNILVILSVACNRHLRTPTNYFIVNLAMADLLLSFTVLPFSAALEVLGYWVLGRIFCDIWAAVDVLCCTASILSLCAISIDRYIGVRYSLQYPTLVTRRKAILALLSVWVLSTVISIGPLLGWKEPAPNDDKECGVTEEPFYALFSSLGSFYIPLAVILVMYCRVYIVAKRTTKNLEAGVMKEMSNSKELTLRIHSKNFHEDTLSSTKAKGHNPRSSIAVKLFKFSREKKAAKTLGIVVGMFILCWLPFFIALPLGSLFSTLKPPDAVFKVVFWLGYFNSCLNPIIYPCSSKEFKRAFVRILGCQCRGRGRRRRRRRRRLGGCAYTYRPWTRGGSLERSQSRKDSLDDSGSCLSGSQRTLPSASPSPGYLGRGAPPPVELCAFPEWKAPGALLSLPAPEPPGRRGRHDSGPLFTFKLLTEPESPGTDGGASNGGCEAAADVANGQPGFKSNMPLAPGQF
The experiment in a line: Affinity to human Alpha-1B adrenergic receptor determined by radioligand binding techniques from rat-1 fibroblasts membranes.

The target of assay [6] is T5, Alpha-2C adrenergic receptor (Homo sapiens) (UniProt P18825).
T5 sequence (whole entry): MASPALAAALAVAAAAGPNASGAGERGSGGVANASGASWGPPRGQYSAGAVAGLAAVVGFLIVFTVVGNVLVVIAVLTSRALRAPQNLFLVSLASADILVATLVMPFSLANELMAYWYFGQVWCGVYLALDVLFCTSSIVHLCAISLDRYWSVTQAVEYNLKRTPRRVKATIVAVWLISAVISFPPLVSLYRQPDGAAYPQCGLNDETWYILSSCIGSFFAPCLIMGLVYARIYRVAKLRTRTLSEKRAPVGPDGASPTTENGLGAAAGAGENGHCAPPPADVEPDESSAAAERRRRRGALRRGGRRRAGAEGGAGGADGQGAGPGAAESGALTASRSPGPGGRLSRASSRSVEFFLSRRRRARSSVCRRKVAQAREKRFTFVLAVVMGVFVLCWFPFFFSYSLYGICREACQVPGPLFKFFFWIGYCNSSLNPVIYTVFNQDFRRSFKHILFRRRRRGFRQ
The experiment in a line: Efficacy as percentage of the maximal effect observed for nonselective agonist UK-14304 in CHO cells expressing human Alpha-2C adrenergic receptor. Type of assay: functional, cell-based.

The target of assay [7] is T6, Alpha-2C adrenergic receptor (Homo sapiens, UniProt P18825).
T6 sequence (P18825 whole entry): T5 sequence (whole entry)
As to the kind of experiment: Affinity to human Alpha-2C adrenergic receptor determined by radioligand binding techniques from chinese hamster ovary (CHO) cells. It is filed as cell-based.

The term Ki denotes the equilibrium dissociation constant of an inhibitor or competing ligand from its target. The term EC50 denotes the midpoint of the concentration-response curve. Lower therefore signals a more potent agent. With `CSc1c(F)cccc1NCC1=NCCN1`, the Ki in assay [1] is 302 nM; in assay [3], 148 nM; in assay [4], 3980 nM; in assay [5], 240 nM; in assay [7], 219 nM. In addition, it took 33.9 nM to reach a half-maximal effect in assay [2] (EC50). The compound also displayed a Max in assay [6] of 104%.
As for `CSc1cc(F)ccc1NCC1=NCCN1`, the Ki in assay [1] was 5.01 nM; in assay [3], 20.9 nM; in assay [4], 851 nM; in assay [5], 15.1 nM; in assay [7], 219 nM. In assay [2], this compound had an EC50 of 9.12 nM. For the same compound, the Max in assay [6] is 82%.
Regarding `CS(=O)(=O)c1ccc(C(F)(F)F)cc1NCC1=NCCN1`, the Ki is over 15800 nM in assay [1]; over 12600 nM in assay [3]; over 6310 nM in assay [4]; over 10000 nM in assay [5]; over 5010 nM in assay [7]. The compound further gave an EC50 in assay [2] of over 100000 nM. This compound also came in with a Max in assay [6] of 25%.
`CSc1ccc(C(F)(F)F)cc1NCC1=NCCN1`: the Ki in assay [1] was 479 nM; in assay [3], 589 nM; in assay [4] it was 1660 nM; in assay [5], 2040 nM; in assay [7], 603 nM. In addition, a half-maximal response in assay [2] (EC50) required 43.7 nM. Also, in assay [6], the Max is 45%.
